ChEMBL document CHEMBL5149984, “Discovery of HN37 as a Potent and Chemically Stable Antiepileptic Drug Candidate” (J Med Chem, 2021)

Experiments:
[1] = molecular target: T1, Potassium voltage-gated channel subfamily KQT member 2/member 3 (Rattus norvegicus) (UniProt O88943+O88944); experiment: Agonist activity at rat KCNQ2/3 channel expressed in CHO cells assessed as shift of half voltage of maximal activation at 0.1 uM by patch clamp method; assay type: cell-based; settings: filed as agonist
Outline: (§1)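 Whole-cell patch clamp at room temperature on CHO cells (DMEM/F12, 10% FBS) transiently co-transfected with EGFP and hKCNQ1, rKCNQ2, rKCNQ3 A278T, hKCNQ4 or hKCNQ5; KCNQ2/3 at 1:1 cDNA ratio. Pipette solution 145 mM KCl, 5 mM MgATP, pH 7.3; bath 140 mM NaCl, 5 mM KCl, pH 7.4, under perfusion. V1/2 from Boltzmann fits; I/I0 is current amplitude with versus without compound; n = 4−6.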

CYP2C9 [2] = molecular target: T2, CYP2C9 (Homo sapiens, UniProt P11712); experiment: Inhibition of human liver microsome CYP2C9 at 0.10 to 50 uM preincubated with NADPH for 0.5 hrs followed by substrate addition by LC-MS/MS method relative to control; assay type: ADME; settings: liver microsomes, dose 0.1-50 µM
T2 sequence (P11712 whole entry): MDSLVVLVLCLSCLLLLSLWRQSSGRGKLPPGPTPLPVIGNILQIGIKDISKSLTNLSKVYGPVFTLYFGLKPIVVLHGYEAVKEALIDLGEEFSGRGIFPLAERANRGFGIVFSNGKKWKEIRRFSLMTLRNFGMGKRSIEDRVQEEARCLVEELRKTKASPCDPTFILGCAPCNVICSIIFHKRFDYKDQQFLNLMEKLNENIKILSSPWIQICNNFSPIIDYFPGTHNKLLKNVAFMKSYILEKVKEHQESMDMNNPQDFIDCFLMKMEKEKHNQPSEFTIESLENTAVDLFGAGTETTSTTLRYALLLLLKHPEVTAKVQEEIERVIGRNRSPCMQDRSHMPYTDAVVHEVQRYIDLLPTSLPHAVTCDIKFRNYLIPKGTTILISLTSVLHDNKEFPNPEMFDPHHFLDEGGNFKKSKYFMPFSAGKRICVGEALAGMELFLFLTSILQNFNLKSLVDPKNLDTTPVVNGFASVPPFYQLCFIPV

Rattus norvegicus = species: Rattus norvegicus; experiment: Potency index, ratio of Topiramate ED50 to test compound ED50 for anticonvulsant activity in MES induced rat model of seizure after 1 hr; assay type: functional
[3] = AUC(0 to t) in Kunming mouse plasma at 5 mg/kg, po measured upto 24 hrs by LC-MS/MS method; assay type: ADME, organism-based; set-up: dose 5 mg/kg, time < 24 hrs, route po
Outline: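 KM male mice (18−24 g), fasted 12 h before and 2 h after dosing. HN37 given orally at 5 mg/kg in 5% DMSO/5% Tween 80/90% saline, or iv at 2 mg/kg after dilution in saline with 1% Tween 80; n = 3 per time point. Blood sampled 0.25–24 h (from 0.083 h after iv); whole brain taken after oral dosing. Plasma and brain extracted with acetonitrile, quantified by LC−MS/MS; AUC0−t by trapezoidal method.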

[4] = Tmax in Sprague-Dawley rat brain at 6 mg/kg, po measured upto 24 hrs by LC-MS/MS method; assay type: ADME, organism-based
Outline: (§2)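 Male SD rats (180–220 g) dosed orally at 2, 6 and 20 mg/kg, handled like the mice: fasting, 5% DMSO/5% Tween 80/saline vehicle, acetonitrile extraction, LC-MS/MS of plasma. In a separate set at 6 mg/kg p.o., blood and brain were sampled together.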

CYP2C8 = CYP2C8 (Homo sapiens, UniProt P10632); experiment: Inhibition of human liver microsome CYP2C8 at 0.10 to 50 uM preincubated with NADPH for 0.5 hrs followed by substrate addition by LC-MS/MS method relative to control; assay type: ADME; settings: liver microsomes, dose 0.1-50 µM
Chain of CYP2C8 (P10632 whole entry): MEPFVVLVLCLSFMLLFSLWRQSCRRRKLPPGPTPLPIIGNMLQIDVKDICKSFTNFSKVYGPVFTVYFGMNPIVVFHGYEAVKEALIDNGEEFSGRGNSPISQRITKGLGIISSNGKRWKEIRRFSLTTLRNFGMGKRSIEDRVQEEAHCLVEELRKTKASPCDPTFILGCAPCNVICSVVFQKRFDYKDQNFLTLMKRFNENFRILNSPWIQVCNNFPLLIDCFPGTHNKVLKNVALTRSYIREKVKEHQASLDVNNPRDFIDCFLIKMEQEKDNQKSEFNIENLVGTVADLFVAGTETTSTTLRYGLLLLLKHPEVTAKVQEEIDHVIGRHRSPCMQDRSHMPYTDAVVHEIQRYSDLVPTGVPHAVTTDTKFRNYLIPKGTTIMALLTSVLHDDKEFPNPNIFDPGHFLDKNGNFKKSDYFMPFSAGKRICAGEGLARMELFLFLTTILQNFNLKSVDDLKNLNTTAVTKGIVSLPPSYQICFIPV

[5] = Ratio of AUC(0 to t) in Sprague-Dawley rat brain to plasma at 6 mg/kg, po measured upto 24 hrs by LC-MS/MS method; assay type: ADME, organism-based; settings: brain and plasma
Outline: (§3)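 Male SD rats (180−220 g) given single oral doses of 2, 6 and 20 mg/kg; handled as in the mouse PK study (fasted 12 h before and 2 h after dosing, 5% DMSO/5% Tween 80/90% saline formulation). In a separate 6 mg/kg p.o. set, blood and brain were sampled together. Plasma and brain levels by LC−MS/MS.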

[6] = Tmax in Sprague-Dawley rat blood at 6 mg/kg, po measured upto 24 hrs by LC-MS/MS method; assay type: ADME, organism-based; outline: as §2
[7] = Cmax in Sprague-Dawley rat at 2 mg/kg, po measured upto 24 hrs by LC-MS/MS method; assay type: ADME, organism-based; set-up: time < 24 hrs, dose 2 mg/kg, route po; settings: in vivo
Outline: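 Male SD rats (180−220 g) dosed orally at 2, 6 or 20 mg/kg in escalating fashion, handled as in the mouse study: 12 h fast, acetonitrile extraction of plasma, LC−MS/MS quantification. AUC0−t by trapezoidal method to the last measurable concentration.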

CYP2C19 = CYP2C19 (Homo sapiens, UniProt P33261); experiment: Inhibition of human liver microsome CYP2C19 at 0.10 to 50 uM preincubated with NADPH for 0.5 hrs followed by substrate addition by LC-MS/MS method relative to control; assay type: ADME; settings: liver microsomes, dose 0.1-50 µM
Chain of CYP2C19 (P33261 whole entry): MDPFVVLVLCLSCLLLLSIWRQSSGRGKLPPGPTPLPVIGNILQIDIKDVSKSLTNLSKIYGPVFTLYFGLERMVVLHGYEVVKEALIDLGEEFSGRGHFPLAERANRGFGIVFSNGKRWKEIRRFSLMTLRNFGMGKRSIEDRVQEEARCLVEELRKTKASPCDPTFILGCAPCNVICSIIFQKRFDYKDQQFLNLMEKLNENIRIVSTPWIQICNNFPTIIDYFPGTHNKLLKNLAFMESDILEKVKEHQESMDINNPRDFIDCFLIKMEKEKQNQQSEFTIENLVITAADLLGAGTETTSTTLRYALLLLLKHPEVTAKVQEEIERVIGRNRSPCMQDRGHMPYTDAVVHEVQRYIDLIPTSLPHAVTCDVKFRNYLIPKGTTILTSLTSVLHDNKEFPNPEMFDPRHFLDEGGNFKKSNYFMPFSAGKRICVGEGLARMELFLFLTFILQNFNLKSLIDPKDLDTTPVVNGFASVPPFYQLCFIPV

[8] = molecular target: Potassium voltage-gated channel subfamily KQT member 5 (Homo sapiens) (UniProt Q9NR82); experiment: Agonist activity at human KCNQ5 channel expressed in CHO cells assessed as amplitude change of outward current at 0.1 uM by patch clamp method; assay type: cell-based; settings: filed as agonist; outline: as §1
Chain of Potassium voltage-gated channel subfamily KQT member 5 (Homo sapiens) (Q9NR82 whole entry): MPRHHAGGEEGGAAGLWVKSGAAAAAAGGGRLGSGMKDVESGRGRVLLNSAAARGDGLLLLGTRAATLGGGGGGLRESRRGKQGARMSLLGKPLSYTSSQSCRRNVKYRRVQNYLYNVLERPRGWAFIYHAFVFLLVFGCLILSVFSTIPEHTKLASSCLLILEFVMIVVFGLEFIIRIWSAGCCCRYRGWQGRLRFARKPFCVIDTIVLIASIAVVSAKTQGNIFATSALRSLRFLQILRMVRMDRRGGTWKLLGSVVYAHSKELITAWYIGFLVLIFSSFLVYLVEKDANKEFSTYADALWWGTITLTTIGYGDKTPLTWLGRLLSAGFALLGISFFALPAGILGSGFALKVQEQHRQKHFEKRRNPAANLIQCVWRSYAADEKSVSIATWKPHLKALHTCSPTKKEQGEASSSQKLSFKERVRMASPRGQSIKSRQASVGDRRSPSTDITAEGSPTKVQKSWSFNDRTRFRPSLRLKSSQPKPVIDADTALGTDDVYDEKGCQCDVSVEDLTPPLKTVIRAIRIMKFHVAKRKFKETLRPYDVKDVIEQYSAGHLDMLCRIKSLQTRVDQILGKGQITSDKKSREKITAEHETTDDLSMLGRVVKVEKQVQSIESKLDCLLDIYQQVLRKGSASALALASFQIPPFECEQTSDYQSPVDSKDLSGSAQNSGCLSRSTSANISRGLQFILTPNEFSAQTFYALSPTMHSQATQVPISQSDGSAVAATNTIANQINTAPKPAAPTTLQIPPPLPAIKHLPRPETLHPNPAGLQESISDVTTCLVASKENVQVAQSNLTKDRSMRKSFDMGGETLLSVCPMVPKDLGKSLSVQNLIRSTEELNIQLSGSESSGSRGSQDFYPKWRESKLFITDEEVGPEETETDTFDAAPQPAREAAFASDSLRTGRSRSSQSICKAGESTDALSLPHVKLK

[9] = Metabolic stability in mouse liver microsomes assessed as half life; assay type: ADME, Microsome
CHO = experiment: Agonist activity at rat KCNQ3 A278T mutant expressed in CHO cells assessed as amplitude change of outward current at 0.1 uM by patch clamp method; assay type: cell-based; settings: filed as agonist; outline: as §1
CYP2C9 [10] = molecular target: T2, CYP2C9; experiment: Ratio of IC50 for human liver microsome CYP2C9 in absence of NADPH to IC50 for human liver microsome CYP2C9 in presence of NADPH; settings: liver microsomes, read-out: Ratio IC50
[11] = Cmax in Sprague-Dawley rat at 6 mg/kg, po measured upto 24 hrs by LC-MS/MS method; assay type: ADME, organism-based; set-up: time < 24 hrs, dose 6 mg/kg, route po; settings: in vivo; outline: as §3
Mus musculus [12] = experiment: Anticonvulsant activity in MES induced Kunming mouse model of seizure at 3 mg/kg, po after 1 hr; assay type: functional
Outline: (§4)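 MES test in male KM mice. Compounds freshly suspended in 0.5% CMC-Na and given by gavage at 20 mL/kg; 160 V stimulus through ear clips. Protection scored as absence of hindlimb tonic extension; time course at 0.25, 0.5, 1 and 2 h, otherwise tested at 1 h. ED50 from dose−response by nonlinear regression; Fisher's exact test versus vehicle.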

[13] = molecular target: T1, Potassium voltage-gated channel subfamily KQT member 2/member 3 (Rattus norvegicus); experiment: Potency index, ratio of retigabine EC50 to test compound EC50 for agonist activity at rat KCNQ2/3 channel expressed in CHO cells by patch clamp method; assay type: cell-based
[14] = Half life in Sprague-Dawley rat at 6 mg/kg, po measured upto 24 hrs by LC-MS/MS method; assay type: ADME, organism-based; settings: in vivo; outline: as §3
[15] = Ratio of drug concentration in brain to plasma of MES induced Kunming mouse model of seizure
[16] = Drug concentration in Kunming mouse plasma at 5 mg/kg; assay type: ADME, organism-based; settings: in vivo
Outline: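 Male KM mice (18−24 g) fasted 12 h before and 2 h after dosing, given 5 mg/kg orally in 5% DMSO/5% Tween 80/90% normal saline (n = 3 per time point). Aortic blood taken at 0.25–24 h and whole brain collected. Acetonitrile extraction with internal standard, then LC−MS/MS. Bioavailability calculated against the 2 mg/kg i.v. arm.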

[17] = Tmax in Kunming mouse brain at 5 mg/kg, po measured upto 24 hrs by LC-MS/MS method; assay type: ADME, organism-based
Outline: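 Male KM mice (18–24 g), fasted 12 h before and 2 h after dosing, n = 3 per time point. Oral dose in 5% DMSO/5% Tween 80/90% saline; i.v. dose is that formulation diluted in saline with 1% Tween 80. Blood sampled 0.25–24 h after oral dosing, 0.083–24 h after i.v.; whole brain taken after oral dosing. Acetonitrile extraction with internal standard, LC-MS/MS.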

CYP2D6 = CYP2D6 (Homo sapiens, UniProt P10635); experiment: Ratio of IC50 for human liver microsome CYP2D6 in absence of NADPH to IC50 for human liver microsome CYP2D6 in presence of NADPH; settings: liver microsomes, read-out: Ratio IC50
Chain of CYP2D6 (P10635 whole entry): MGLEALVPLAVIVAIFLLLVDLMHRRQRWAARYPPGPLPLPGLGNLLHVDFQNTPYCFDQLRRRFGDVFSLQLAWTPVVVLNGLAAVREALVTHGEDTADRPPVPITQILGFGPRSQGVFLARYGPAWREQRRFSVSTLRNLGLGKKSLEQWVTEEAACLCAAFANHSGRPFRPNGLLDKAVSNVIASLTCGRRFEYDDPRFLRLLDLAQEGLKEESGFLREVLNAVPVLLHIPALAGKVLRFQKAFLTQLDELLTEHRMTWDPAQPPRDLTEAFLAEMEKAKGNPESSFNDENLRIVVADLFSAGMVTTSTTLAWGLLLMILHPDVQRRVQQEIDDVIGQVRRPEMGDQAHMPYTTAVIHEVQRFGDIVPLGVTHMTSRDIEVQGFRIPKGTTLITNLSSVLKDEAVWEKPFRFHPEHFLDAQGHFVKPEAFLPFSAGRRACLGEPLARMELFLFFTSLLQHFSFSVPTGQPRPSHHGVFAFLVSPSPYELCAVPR

Mus musculus [18] = experiment: Anticonvulsant activity in MES induced Kunming mouse model of seizure at 100 mg/kg, po; assay type: functional; outline: as §4
[19] = Toxicity in C57BL/6 mouse assessed as sedative effect at 80 mg/kg; assay type: organism-based; settings: in vivo

C#CCN(Cc1ccc(F)cc1)c1cc(C)c(NC(=O)OC)c(C)c1
Activity [1]: -60.2 mV
inhibition at 0.5 h, up to 50 µM (CYP2C9 [2]): < 25%
Ratio ED50 (Rattus norvegicus): 18.7
AUC(0-t) at 24 h [3]: 321 ng·h/mL
Tmax [4]: 15 min
inhibition at 0.5 h, up to 50 µM (CYP2C8): < 25%
Kp at 24 h [5]: 2.86
Tmax [6]: 15 min
Cmax [7]: 88.2 ng/mL
inhibition at 0.5 h, up to 50 µM (CYP2C19): < 25%
Activity [8]: 3.14
half-life [9]: 12.5 min
Activity (CHO): 2.1
IC50 shift (CYP2C9 [10]): < 1.5
Cmax [11]: 264 ng/mL
Activity (Mus musculus [12]): 62.5%
Ratio EC50 [13]: 125
half-life [14]: 142 min
Kp [15]: 1.4
concentration [16]: 110 nM
Tmax [17]: 15 min
IC50 shift (CYP2D6): < 1.5

CCOC(=O)Nc1ccc(NCc2ccc(F)cc2)cc1N [EZOGABINE]
Activity (Mus musculus [18]): 87.5%
Activity [19]: Toxic
